Neddylation inh = cullin neddylation inhibition | calls only at 25 µM | TR-FRET cullin neddylation, biochemical | AID 651699 | 0.58% of 360,000 active | P61081+Q13564; in the data active = inhibition above about 36%
NR2E3 ag-1 = agonists of human NR2E3 nuclear receptor | CHO-S Gal4-NCOR/VP16-NR2E3 two-hybrid, luciferase | inhibition of corepressor binding, % at 3.98 µM | 0.35% of 360,000 active | AID 602229;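 active = inhibition above the mean of all tested compounds plus 3 SD, cut at about 70% in these data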;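 note: 0% = DMSO with NR2E3 transfected cells and 100% = cells lacking NR2E3 construct; higher means lower luciferase signal from less NR2E3 corepressor binding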
Target sequence (Q9Y5X4 whole entry, looked up, the tested form may be a part): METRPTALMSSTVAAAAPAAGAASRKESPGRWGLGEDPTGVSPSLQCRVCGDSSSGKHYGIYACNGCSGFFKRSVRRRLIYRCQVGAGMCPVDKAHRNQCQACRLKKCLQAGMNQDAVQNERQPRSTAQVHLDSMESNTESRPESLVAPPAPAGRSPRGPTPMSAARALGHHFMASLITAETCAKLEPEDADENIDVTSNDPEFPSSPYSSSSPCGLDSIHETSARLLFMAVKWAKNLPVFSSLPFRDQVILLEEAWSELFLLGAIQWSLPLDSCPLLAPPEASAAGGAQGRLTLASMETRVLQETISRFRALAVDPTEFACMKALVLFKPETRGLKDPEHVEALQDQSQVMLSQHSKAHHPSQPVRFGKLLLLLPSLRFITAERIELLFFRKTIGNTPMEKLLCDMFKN
NR2E3 ag-2 = activates human photoreceptor nuclear receptor NR2E3. Q9Y5X4. GST-NR2E3/biotin-RetCOR TR-FRET, 1536-well. inhibition of corepressor binding, % at 4.78 µM. 0.12% of 320,000 active. AID 2300;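 active = percent inhibition above the cutoff of mean plus 3 SD of all tested compounds, set per screening campaign, cut at about 20% in these data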;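 note: 0% = DMSO wells and 100% = biotin wells as full block of FRET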
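Material: NR2E3–RetCOR corepressor complex / Incubation: Compound–protein incubation for 5 h at 4 °C / Dosing: compound at 4.8 µM, single dose / Detection: time-resolved FRET / Benchmarks: high control biotin, low control 0.6% DMSO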
Rev-erbA mod = modulators of human Rev-erb alpha DNA binding; Rev-erbα–FITC-DNA binding, fluorescence polarization, 90 min; 0.79% of 370,000 active; AID 1259318; activity, % at 10 µM; P20393;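 active = activity above about 14%, limit read from the data; passing the limit was not always enough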;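 note: 0% = DMSO wells with 35 nM protein and 100% = DMSO wells with 750 nM protein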
PG9 binder = binds the HIV-1 gp120 antibody PG9 | TR-FRET gp120-PG9 antibody binding | inhibition, % at 6.7 µM | 0.43% of 360,000 active | AID 624416; in the data active = inhibition above about 8.5%
NR2E3 ag conf = NR2E3 agonism confirmed in two-hybrid assay; shares compounds with NR2E3 ag-1; CHO-S mammalian two-hybrid NR2E3-NCOR, luciferase luminescence; inhibition, % at 3.98 µM; 51% of 2,300 active; AID 624378;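 active = average inhibition above a cutoff equal to the mean inhibition of all tested compounds plus one SD, cut at about 70% in these data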;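 note: 0% = DMSO in NR2E3 cells and 100% = DMSO in cells lacking NR2E3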
VP16 counter = reduces GAL4-VP16 reporter signal in NR2E3 counterscreen | shares compounds with NR2E3 ag-1 | CHO-S GAL4-VP16 luciferase reporter, luminescence | inhibition, % at 3.98 µM | 29% of 2,300 active | AID 624379;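 active = mean inhibition above a cutoff equal to the average over all tested compounds plus one standard deviation, cut at about 70% in these data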;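 note: luciferase from a UAS reporter driven by GAL4-VP16 transactivation; 0% = DMSO with VP16-transfected cells and 100% = DMSO with cells lacking VP16; higher means less reporter light so more repression of VP16 activity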
* hit, by the source's call. A selection: hits, their analogues and other compounds. The true share with any hit is near 2%.

Cc1nc(SCc2ccc(Cl)c(Cl)c2)ncc1C(=O)O was read as Neddylation inh inactive, NR2E3 ag-1 58.9, NR2E3 ag-2 2.8, Rev-erbA mod 5.1, PG9 binder -0.4, NR2E3 ag conf 13.6 and VP16 counter 27.0.
Screening Cn1c(SCc2cccc([N+](=O)[O-])c2)nc2ccccc2c1=O returned Neddylation inh inactive, NR2E3 ag-1 49.4, NR2E3 ag-2 2.5, Rev-erbA mod -2.4, PG9 binder -3.6, NR2E3 ag conf 82.9* and VP16 counter 64.7.
For Cc1cccc(-n2ncc3c2CCCC3NC(=O)c2cccs2)c1C (centres undefined) the results were Neddylation inh inactive, NR2E3 ag-1 17.4, Rev-erbA mod -1.6 and PG9 binder -1.7.
Screening CC(C)N=C(N)N=C(N)Nc1ccc(Cl)cc1 returned Neddylation inh inactive, NR2E3 ag-1 89.1*, NR2E3 ag-2 3.0, Rev-erbA mod -5.0, PG9 binder -2.0, NR2E3 ag conf 87.8* and VP16 counter 60.0.
For Cc1ccccc1NC(=O)OCCCN1C(=O)CCC12CCC(C)CC2 (centres undefined) the results were Rev-erbA mod -5.8.
For Cc1cc(-n2c(C)cc(C(=O)CSc3ncnc4ccccc34)c2C)no1 the results were Neddylation inh inactive, NR2E3 ag-1 91.6*, NR2E3 ag-2 2.8, Rev-erbA mod 5.5, PG9 binder 0.3, NR2E3 ag conf 96.9* and VP16 counter 86.4*.
`Cc1nc2sc(C(=O)NCc3nccs3)c(N)c2c(C)c1Cl` gave Rev-erbA mod 24.4.
For Cc1ccc(-c2nc(C3CCCN(S(=O)(=O)c4ccc(Cl)s4)C3)no2)cc1 (centres undefined) the results were Rev-erbA mod 0.6.
`CCOc1ccc(CCNC(=O)COC(=O)Cc2ccc(F)cc2)cc1OCC` gave Neddylation inh inactive, NR2E3 ag-1 59.2, NR2E3 ag-2 1.9, Rev-erbA mod 8.9, PG9 binder 1.7, NR2E3 ag conf 21.8 and VP16 counter 12.7.
Cn1c2c(c(=O)n(C)c1=O)C(C(F)(F)F)(C(F)(F)F)N=C(c1ccc(Cl)cc1)N2 was read as Neddylation inh inactive, NR2E3 ag-1 97.7*, NR2E3 ag-2 0.6, NR2E3 ag conf 98.7* and VP16 counter 90.5*.
Screening NS(=O)(=O)c1ccc(N2CCCCS2(=O)=O)cc1 returned Rev-erbA mod 1.9.
Screening COC(=O)C[C@@H]1CC[C@H]2[C@@H](COc3ccc(NC(=O)c4ccc(Cl)cc4)cc3C(=O)N2C)O1 returned Rev-erbA mod 8.6.
`O=C(O)CN1C(=O)/C(=C/C=C/c2ccccc2)SC1=S` gave Neddylation inh inactive, NR2E3 ag-1 -19.8, NR2E3 ag-2 2.8, Rev-erbA mod 0.6 and PG9 binder -2.9.
`O=c1[nH]c(Nc2ccccc2Cl)cc2ccccc12` gave Neddylation inh inactive, NR2E3 ag-1 -39.0, NR2E3 ag-2 0.8, Rev-erbA mod -10.7 and PG9 binder -0.5.
Screening N=C1SCC(=O)N1c1ncc(Cc2cccc(Cl)c2)s1 returned Neddylation inh inactive, NR2E3 ag-1 100.3*, Rev-erbA mod 1.6, PG9 binder -0.2, NR2E3 ag conf 97.5* and VP16 counter 42.2.
O=C(Nc1nnc(SCc2ccc(F)cc2)s1)c1ccccn1 was read as Neddylation inh inactive, NR2E3 ag-1 64.9, Rev-erbA mod -0.6, PG9 binder 0.4, NR2E3 ag conf 48.9 and VP16 counter 4.7.
CC(=O)c1c(C)[nH]c(C(=O)OCC(=O)Nc2ccc(C)cc2[N+](=O)[O-])c1C was read as Neddylation inh inactive, NR2E3 ag-1 81.5*, NR2E3 ag-2 5.4, Rev-erbA mod -3.7, PG9 binder 2.1, NR2E3 ag conf 98.5* and VP16 counter 89.5*.
For FC(F)(F)c1nc(N2CCCC2)ncc1-c1nnnn1-c1ccccc1 the results were Neddylation inh inactive, NR2E3 ag-1 65.2, NR2E3 ag-2 -3.3, Rev-erbA mod -2.9, PG9 binder 0.0, NR2E3 ag conf 75.0* and VP16 counter 59.7.
`COc1ccccc1NC(=O)c1oc2ccccc2c1NC(=O)C1CC1` gave NR2E3 ag-1 -43.2, NR2E3 ag-2 0.1, Rev-erbA mod 4.6 and PG9 binder -2.5.
`FC(F)Sc1ccc(NC(=S)N2CCN(c3ccccn3)CC2)cc1` gave Neddylation inh inactive, NR2E3 ag-1 61.3, Rev-erbA mod 3.1, PG9 binder -1.7, NR2E3 ag conf 86.7* and VP16 counter 45.3.
`CCCc1ccc(Oc2cn[nH]c2-c2ccc(O)c(C)c2O)cc1` gave Neddylation inh inactive, NR2E3 ag-1 48.9, NR2E3 ag-2 1.5, Rev-erbA mod 7.2, PG9 binder -0.2, NR2E3 ag conf 61.2 and VP16 counter 58.2.
Screening Cc1cccc(-n2ncc3c2CCCC3NC(=O)Cc2c(C)noc2C)c1C (centres undefined) returned Neddylation inh inactive, NR2E3 ag-1 60.0, NR2E3 ag-2 0.2, Rev-erbA mod -0.4, PG9 binder -2.5, NR2E3 ag conf 54.4 and VP16 counter 56.9.
`Cc1ccc(NC(=O)Cc2cccc(OC(F)(F)F)c2)c(S(=O)(=O)N2CCOCC2)c1` gave Rev-erbA mod -1.2.
For CC(=O)/C(N=Nc1ccc2c(c1)OCCO2)=C(\C)O the results were Neddylation inh inactive, NR2E3 ag-1 52.0, NR2E3 ag-2 -1.7, Rev-erbA mod -1.9, PG9 binder -2.5, NR2E3 ag conf 31.0 and VP16 counter 12.4.
CCN1C(=O)[C@H]2[C@@H](c3ccc(-c4cccc(Cl)c4)c(OC)c3)N[C@@](Cc3ccccc3)(C(=O)OC)[C@H]2C1=O was read as Neddylation inh inactive, NR2E3 ag-1 9.5, NR2E3 ag-2 -0.3, Rev-erbA mod 3.8 and PG9 binder 0.2.
Screening Cc1c(C#N)c2ncn(CCCN(C)C)c(=O)c2n1-c1ccccc1 returned Neddylation inh inactive, NR2E3 ag-1 89.5*, NR2E3 ag-2 1.6, Rev-erbA mod 1.5, PG9 binder 0.3, NR2E3 ag conf -9.0 and VP16 counter -10.4.
Screening Cc1cccc(C2(c3cccc(C)c3)CC2C(=O)Nc2ccc([N+](=O)[O-])cc2O)c1 (centres undefined) returned Neddylation inh inactive, NR2E3 ag-1 86.3*, NR2E3 ag-2 -4.0, Rev-erbA mod 2.7, PG9 binder 1.2, NR2E3 ag conf 74.0* and VP16 counter 66.9.
C=C(C(=O)c1ccccc1)C(C)C(=C)C(=O)c1ccccc1 was read as Neddylation inh inactive, NR2E3 ag-1 69.5, NR2E3 ag-2 3.0, Rev-erbA mod 3.3, PG9 binder 0.5, NR2E3 ag conf 79.0* and VP16 counter 27.1.

Compound activity deposited in PubChem BioAssay by several laboratories.
